The results in this text go back to ChEMBL document CHEMBL1138851, “Synthesis, antifungal activity, and structure-activity relationships of coruscanone A analogues” (J Med Chem, 2006).

Each structure is given as a SMILES string. Values after ≈ are worked out from the molar mass of the structure shown.

One assay deals with Aspergillus fumigatus. Description: Antifungal activity against Aspergillus fumigatus ATCC 90906. The assay is classed as functional, organism-based.
Assay [1] concerns Candida albicans. Description: Antifungal activity against fluconazole-susceptible Candida albicans. The assay is classed as functional, organism-based. A digest of the protocol:
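Broth microdilution; samples serially diluted in 20% DMSO/saline, duplicate wells. Incubated 37 °C, 18–24 h; OD630 read before and after incubation. IC50 from percent growth vs concentration; MIC as lowest concentration with no detectable growth; MFC as no growth on agar after plating 5 μl from clear wells.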

The test system of a further assay is LLC-PK1. The assay can be described thus: Cytotoxicity against LLC-PK1 cells by neutral red method. The assay is classed as cell-based. The note with it: Sus scrofa. A digest of the protocol:
(§1)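 Neutral red assay on ATCC-sourced Vero (African green monkey kidney […]) and LLC-PK1 (pig kidney epithelial) cells. Top test concentration 10 μg/mL. Values are means of three independent experiments.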

A further assay has as its system Vero. Description: Cytotoxicity against Vero cells by neutral red method. The assay is classed as cell-based. As to conditions: Chlorocebus sabaeus. A digest of the protocol: as §1
Assay [2] concerns Candida albicans. The assay can be described thus: Antifungal activity against Candida albicans ATCC 90028. The assay is classed as functional, organism-based. A digest of the protocol: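 Broth microdilution; samples serially diluted in 20% DMSO/saline, duplicate wells. Inoculum 1.0 × 10⁴ CFU/ml in RPMI 1640/2% dextrose/0.03% glutamine/MOPS, pH 6.0. Incubated 37 °C, 18–24 h; OD630 read before and after incubation. IC50 from percent growth vs concentration; MIC as lowest concentration with no detectable growth; MFC as no growth on agar after plating 5 μl from clear wells.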

Assay [3] concerns Candida albicans. Description: Antifungal activity against fluconazole-resistant Candida albicans. The assay is classed as functional, organism-based. A digest of the protocol:
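Broth microdilution (NCCLS-based) against patient isolate #17 (last isolate during fluconazole therapy, azole-resistant); samples serially diluted in 20% DMSO/saline, tested in duplicate. Inoculum 1.0 × 10⁴ CFU/ml in RPMI 1640/2% dextrose/0.03% glutamine/MOPS pH 6.0; 37 °C, 18–24 h; OD630 read before and after. IC50 from % growth versus concentration; MIC = no detectable growth; MFC by subculture onto agar. Means of three independent experiments.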

The next assay concerns Cryptococcus neoformans. Description: Antifungal activity against Cryptococcus neoformans ATCC 90113. The assay is classed as functional, organism-based. A digest of the protocol:
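Serial dilutions in 20% DMSO/saline, tested in duplicate. Inoculum 1.0 × 10⁵ CFU/ml in Sabouraud dextrose broth. Incubated 30 °C, 72 h; OD630 read before and after incubation. IC50 from percent growth vs concentration; MIC as lowest concentration with no detectable growth; MFC as no growth on agar after plating 5 μl from clear wells.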

As a reminder, the IC50 is the concentration that inhibits the measured activity by half. A high value points to weaker potency. Broadly, the MFC is the smallest concentration meeting the test's criterion for killing the fungus. A high value points to less potent killing. The MIC is the lowest concentration found to suppress growth. A lower MIC goes with a more susceptible organism. Take `COC(/C=C/c1ccccc1)=C1\C(=O)C=C(c2ccccc2)C1=O`: the IC50 with Aspergillus fumigatus is over 20 µg/mL; with Candida albicans [1], 20 µg/mL (≈ 63.2 µM); in the assay on LLC-PK1 it was 5.1 µg/mL (≈ 16.1 µM); with Vero, over 10 µg/mL; with Candida albicans [2] it was over 20 µg/mL; with Candida albicans [3], 18 µg/mL (≈ 56.9 µM). This compound had a 50% inhibitory concentration (IC50) in the assay on Cryptococcus neoformans of over 20 µg/mL. For the same compound, the minimum fungicidal concentration (MFC) in the assay on Aspergillus fumigatus, with Candida albicans [1], in the assay with Candida albicans [2] and against Cryptococcus neoformans was over 20 µg/mL throughout. Besides, the MIC with Aspergillus fumigatus, against Candida albicans [1], in the assay with Candida albicans [2] and against Cryptococcus neoformans was over 20 µg/mL in each case.

Regarding `COC(/C=C/c1ccc(Cl)cc1)=C1\C(=O)C=C(C)C1=O`, the IC50 stood at 20 µg/mL (≈ 69.3 µM) in the assay on Aspergillus fumigatus; 0.64 µg/mL (≈ 2.22 µM) with Candida albicans [1]; 3.1 µg/mL (≈ 10.7 µM) with LLC-PK1; 5.5 µg/mL (≈ 19 µM) with Vero; 1.39 µg/mL (≈ 4.81 µM) in the assay with Candida albicans [2]; 0.86 µg/mL (≈ 2.98 µM) with Candida albicans [3]. In the assay with Cryptococcus neoformans, this compound had a half-inhibitory concentration (IC50) of 2.23 µg/mL (≈ 7.72 µM). For the same compound, the MFC against Aspergillus fumigatus was over 20 µg/mL; in the assay with Candida albicans [1] it was 2.92 µg/mL (≈ 10.1 µM); in the assay with Candida albicans [2], 4.17 µg/mL (≈ 14.4 µM); against Candida albicans [3] it was 2.92 µg/mL (≈ 10.1 µM); in the assay on Cryptococcus neoformans, 12 µg/mL (≈ 41.6 µM). Besides, the MIC with Aspergillus fumigatus is over 20 µg/mL; in the assay with Candida albicans [1], 2.08 µg/mL (≈ 7.2 µM); against Candida albicans [2] it was 4.17 µg/mL (≈ 14.4 µM); against Candida albicans [3], 2.92 µg/mL (≈ 10.1 µM); against Cryptococcus neoformans, 12 µg/mL (≈ 41.6 µM).

On to `CC1=CC(=O)/C(=C(O)/C=C/c2ccc(Cl)cc2)C1=O`, for which the 50% inhibitory concentration (IC50) is over 20 µg/mL with Aspergillus fumigatus; 10 µg/mL (≈ 36.4 µM) in the assay on Candida albicans [1]; 6 µg/mL (≈ 21.8 µM) with LLC-PK1; over 10 µg/mL with Vero; 13 µg/mL (≈ 47.3 µM) with Candida albicans [2]; 13 µg/mL (≈ 47.3 µM) with Candida albicans [3]. The same compound gave a 50% inhibitory concentration (IC50) with Cryptococcus neoformans of over 20 µg/mL. The minimum fungicidal concentration (MFC) in the assay on Aspergillus fumigatus, against Candida albicans [1], in the assay on Candida albicans [2] and with Cryptococcus neoformans was over 20 µg/mL each time. Further, the minimum inhibitory concentration (MIC) in the assay on Aspergillus fumigatus, in the assay on Candida albicans [1], in the assay with Candida albicans [2] and in the assay on Cryptococcus neoformans was over 20 µg/mL in each case.

For `C[C@@H]1[C@H](O)[C@@H](C)/C=C/C=C/C=C/C=C/C=C/C=C/C=C/[C@H](O[C@@H]2O[C@H](C)[C@@H](O)[C@H](N)[C@@H]2O)C[C@@H]2O[C@](O)(C[C@@H](O)C[C@@H](O)[C@H](O)CC[C@@H](O)C[C@@H](O)CC(=O)O[C@H]1C)C[C@H](O)[C@H]2C(=O)O` [AMPHOTERICIN B], the half-maximal inhibitory concentration (IC50) is 0.73 µg/mL (≈ 0.79 µM) in the assay on Aspergillus fumigatus; 0.12 µg/mL (≈ 0.13 µM) with Candida albicans [1]; 2.4 µg/mL (≈ 2.6 µM) in the assay on LLC-PK1; 7 µg/mL (≈ 7.58 µM) in the assay on Vero; 0.15 µg/mL (≈ 0.162 µM) in the assay on Candida albicans [2]; 0.17 µg/mL (≈ 0.184 µM) in the assay on Candida albicans [3]. Besides, the IC50 with Cryptococcus neoformans is 0.41 µg/mL (≈ 0.444 µM). Further, the MIC in the assay on Candida albicans [1] came to 0.52 µg/mL (≈ 0.563 µM); in the assay on Candida albicans [2], 0.63 µg/mL (≈ 0.682 µM); with Candida albicans [3] it was 0.63 µg/mL (≈ 0.682 µM). Also, the minimum fungicidal concentration (MFC) against Candida albicans [2] is 1.04 µg/mL (≈ 1.13 µM); in the assay on Candida albicans [3], 0.83 µg/mL (≈ 0.898 µM); in the assay on Cryptococcus neoformans, 1.67 µg/mL (≈ 1.81 µM).

As to `COC(/C=C/c1ccccc1)=C1\C(=O)C=C(C)C1=O` [CORUSCANONE A], the IC50 in the assay with Aspergillus fumigatus worked out at 19 µg/mL (≈ 74.7 µM); in the assay with Candida albicans [1], 0.47 µg/mL (≈ 1.85 µM); in the assay on LLC-PK1 it was 3.4 µg/mL (≈ 13.4 µM); with Vero, 4.9 µg/mL (≈ 19.3 µM); in the assay on Candida albicans [2], 0.8 µg/mL (≈ 3.15 µM); in the assay with Candida albicans [3] it was 0.68 µg/mL (≈ 2.67 µM). In addition, in the assay with Cryptococcus neoformans, the 50% inhibitory concentration (IC50) was determined as 2.04 µg/mL (≈ 8.02 µM). The MFC in the assay on Aspergillus fumigatus was over 20 µg/mL; in the assay with Candida albicans [1], 1.25 µg/mL (≈ 4.92 µM); against Candida albicans [2] it was 2.08 µg/mL (≈ 8.18 µM); against Candida albicans [3], 2.08 µg/mL (≈ 8.18 µM); with Cryptococcus neoformans, 8.33 µg/mL (≈ 32.8 µM). The minimal inhibitory concentration (MIC) in the assay with Aspergillus fumigatus is over 20 µg/mL; with Candida albicans [1], 1.25 µg/mL (≈ 4.92 µM); against Candida albicans [2] it was 2.08 µg/mL (≈ 8.18 µM); with Candida albicans [3], 2.08 µg/mL (≈ 8.18 µM); in the assay on Cryptococcus neoformans, 8.33 µg/mL (≈ 32.8 µM).

Consider `OC(Cn1cncn1)(Cn1cncn1)c1ccc(F)cc1F` [FLUCONAZOLE], for which the half-maximal inhibitory concentration (IC50) is over 200 µg/mL in the assay on Aspergillus fumigatus; 0.24 µg/mL (≈ 0.784 µM) in the assay on Candida albicans [1]; over 10 µg/mL in the assay on LLC-PK1; over 10 µg/mL in the assay on Vero; 0.22 µg/mL (≈ 0.718 µM) in the assay with Candida albicans [2]; 118 µg/mL (≈ 385 µM) with Candida albicans [3]. In addition, the IC50 with Cryptococcus neoformans was determined as 5.65 µg/mL (≈ 18.4 µM). Further, the MFC in the assay with Aspergillus fumigatus, against Candida albicans [1], in the assay on Candida albicans [2], against Candida albicans [3] and in the assay with Cryptococcus neoformans was over 200 µg/mL throughout. For the same compound, the minimal inhibitory concentration (MIC) is over 200 µg/mL in the assay with Aspergillus fumigatus; 0.45 µg/mL (≈ 1.47 µM) in the assay with Candida albicans [1]; 0.45 µg/mL (≈ 1.47 µM) with Candida albicans [2]; over 200 µg/mL with Candida albicans [3]; 37 µg/mL (≈ 121 µM) in the assay with Cryptococcus neoformans.
